In ChEMBL document CHEMBL5705892, “MK-2206, an allosteric Akt inhibitor, enhances antitumor efficacy by standard chemotherapeutic agents or molecular targeted drugs in vitro and in vivo” (Mol Cancer Ther, 2010):
Calls of active or inactive are those of the source. The calls are words filed in the database; no cut-off is given here.

What was measured:
[1] = Toxicity in human NCI-H460 cells xenografted CD1 nude mouse assessed as body weight loss at 120 mg/kg, po administered 3 times per week for 2 weeks measured during compound dosing relative to control; type: organism-based; conditions: in vivo, 336 h
Mus musculus = test: In vivo inhibition of AKT in human NCI-H292 cells xenografted mouse at 120 mg/kg, po administered as single dose measured after 12 hrs by immunoprecipitation assay; type: functional, organism-based
SK-OV-3 [2] = test: Synergistic antiproliferative activity against lapatinib pretreated human SK-OV-3 cells assessed as combination index at ED75 measured after 72 hrs by celltiter-glo assay; type: functional
NCI-N87 [3] = test: Synergistic antiproliferative activity against lapatinib pretreated human NCI-N87 cells assessed as combination index at ED90 measured after 72 hrs by celltiter-glo assay; type: functional
NCI-H460 [4] = test: Synergistic antiproliferative activity against human NCI-H460 cells assessed as combination index at ED90 measured after 72 hrs in presence of carboplatin by celltiter-glo assay; type: functional
MDA-MB-468 = test: Synergistic antiproliferative activity against lapatinib pretreated human MDA-MB-468 cells assessed as combination index at ED50 measured after 72 hrs by celltiter-glo assay; type: functional
NCI-H23 = test: Synergistic antiproliferative activity against human NCI-H23 cells assessed as fold change in erlotinib IC50 at 1 umol/L measured after 72 hrs in presence of erlotinib by celltiter-glo assay relative to erlotinib alone; type: functional; conditions: dose 1 µmol/L
[5] = target: RAC-alpha serine/threonine-protein kinase (Homo sapiens) (UniProt P31749); test: Inhibition of AKT phosphorylation at S473 residue in human HCC70 cells at 1 umol/L measured after 3 to 24 hrs by Western blot analysis; type: cell-based; conditions: dose 1.0 µmol/L, time 3-24 hrs
Sequence of RAC-alpha serine/threonine-protein kinase (Homo sapiens) (P31749 whole entry): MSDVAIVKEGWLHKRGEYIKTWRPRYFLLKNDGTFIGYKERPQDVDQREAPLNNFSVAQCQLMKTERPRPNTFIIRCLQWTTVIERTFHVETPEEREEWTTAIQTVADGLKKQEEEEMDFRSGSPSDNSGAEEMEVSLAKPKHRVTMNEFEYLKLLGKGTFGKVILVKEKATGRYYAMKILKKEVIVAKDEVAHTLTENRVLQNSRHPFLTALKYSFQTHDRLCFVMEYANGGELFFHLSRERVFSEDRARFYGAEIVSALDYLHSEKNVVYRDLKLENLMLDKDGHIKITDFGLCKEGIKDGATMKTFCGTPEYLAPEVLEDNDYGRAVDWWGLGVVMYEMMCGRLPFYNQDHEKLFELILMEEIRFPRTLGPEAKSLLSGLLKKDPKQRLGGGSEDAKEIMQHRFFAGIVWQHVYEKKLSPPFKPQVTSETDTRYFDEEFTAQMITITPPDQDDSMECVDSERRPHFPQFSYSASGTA
Procedure, shortened: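 HCC70 cells at ~70% confluence were exposed to 10 µmol/L lapatinib, 1 µmol/L MK-2206, or both, for 0, 3, 6, 12 or 24 h. Lysates were prepared in Triton X-100/Tris buffer (pH 7.5) with protease and phosphatase inhibitors. Immunoblots after SDS-PAGE and nitrocellulose transfer were probed for pAkt and pS6.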

ZR-75-1 [6] = test: Synergistic antiproliferative activity against human ZR-75-1 cells assessed as combination index at ED50 measured after 72 hrs in presence of docetaxel by celltiter-glo assay; type: functional
NCI-N87 [7] = test: Synergistic antiproliferative activity against human NCI-N87 cells assessed as combination index at ED50 measured after 72 hrs in presence of lapatinib by celltiter-glo assay; type: functional
A2780 [8] = test: Synergistic antiproliferative activity against human A2780 cells assessed as combination index at ED50 measured after 72 hrs in presence of gemcitabine by celltiter-glo assay; type: functional
Procedure, shortened: (§1)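 Cells were seeded at 2–3 × 10³ per well in RPMI 1640 with 10% FBS. At 24 h, MK-2206 and the partner drug were added simultaneously at constant concentration ratios spanning each agent's IC₅₀, for 72 h. Growth was read as cellular ATP by CellTiter-Glo. CI was taken from median-effect plots of each agent alone and in combination (Chou–Talalay), at ED₅₀, ED₇₅ and ED₉₀.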

HCC1954 = test: Synergistic antiproliferative activity against lapatinib pretreated human HCC1954 cells assessed as combination index at ED75 measured after 72 hrs by celltiter-glo assay; type: functional
ZR-75-1 [9] = test: Synergistic antiproliferative activity against human ZR-75-1 cells assessed as combination index at ED90 measured after 72 hrs in presence of docetaxel by celltiter-glo assay; type: functional
A-431 = test: Synergistic antiproliferative activity against human A-431 cells assessed as combination index at ED50 measured after 72 hrs in presence of erlotinib by celltiter-glo assay; type: functional; procedure, shortened: as §1
SK-BR-3 [10] = test: Synergistic antiproliferative activity against human SK-BR-3 cells assessed as combination index at ED75 measured after 72 hrs in presence of docetaxel by celltiter-glo assay; type: functional
[11] = target: RAC-alpha serine/threonine-protein kinase (Homo sapiens) (UniProt P31749); test: Inhibition of AKT in human HCC827 cells assessed as reduction in PRAS40 phosphorylation at T246 residue at 5 umol/L measured after 5 hrs in presence of erlotinib by Western blot analysis; type: cell-based; conditions: dose 5.0 µmol/L
SK-OV-3 [12] = test: Antitumor activity against human SK-OV-3 cells xenografted in CB17/icr SCID mouse assessed as tumor growth inhibition at 60 to 120 mg/kg, po administered 3 times per week for 2 weeks and measured twice a week during compound dosing by caliper method; type: functional, organism-based; conditions: dose 60-120 mg/kg
Procedure, shortened: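 SK-OV-3 cells were implanted s.c. into female C.B-17/ICR-scid mice, which were randomized at 0.13 cm³, n = 5. Lapatinib (water) was given at 100 mg/kg po on days 0–4 and 7–11. MK-2206 (30% Captisol) was given at 60 or 120 mg/kg po on days 0, 2, 4, 7, 9, 11. Tumor volume by calipers twice weekly.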

[13] = Effect on total S6 protein expression in human HCC70 cells at 1 umol/L measured after 3 to 24 hrs in presence of lapatinib by Western blot analysis; type: toxicity, cell-based; conditions: hcc70, 1 µM, time 3-24 hrs, dose 1 µmol/L
Procedure, shortened: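 HCC70 cells at ~70% confluence were exposed to 1 µmol/L MK-2206, 10 µmol/L lapatinib, or both for 0, 3, 6, 12 or 24 h. Cells were lysed in Tris-HCl pH 7.5/NaCl/1% Triton X-100 with protease and phosphatase inhibitors. Lysates were run on SDS-PAGE and immunoblotted.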

SK-BR-3 [14] = test: Synergistic antiproliferative activity against human SK-BR-3 cells assessed as combination index at ED90 treated 24 hrs prior to lapatinib and measured after 72 hrs by celltiter-glo assay; type: functional; conditions: time 96 hrs
NCI-H661 = test: Induction of apoptosis in human NCI-H661 cells assessed as fold induction of capsase-3/7 activity measured after 24 to 48 hrs in presence of gemcitabine by caspase-glo 3/7 assay; type: functional; conditions: time 24-48 hrs
NCI-N87 [15] = test: Synergistic antiproliferative activity against human NCI-N87 cells assessed as combination index at ED90 treated 24 hrs prior to lapatinib and measured after 72 hrs by celltiter-glo assay; type: functional; conditions: time 96 hrs
A2780 [16] = test: Synergistic antiproliferative activity against human A2780 cells assessed as combination index at ED90 measured after 72 hrs in presence of gemcitabine by celltiter-glo assay; type: functional; procedure, shortened: as §1
[17] = Toxicity in human NCI-H292 cells xenografted CD-1 mouse assessed as weight loss at 120 mg/kg, po administered 3 times per week for 2 weeks starting 2 hrs post-erlotinib treatment and measured on day 16; type: organism-based; conditions: in vivo, 384 h, time 16 day
Procedure, shortened: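 Female CD1-nude mice bearing s.c. NCI-H292 tumours (cells in 50% Matrigel/50% PBS, left flank), randomized at mean 0.2 cm³, n=5/group. Body weight monitored; treatment period ended day 16.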

A2780 [18] = test: Induction of apoptosis in human A2780 cells assessed as increase in caspase-3/7 activity at 0.0625 to 1 uM incubated for 24 hrs prior to addition of carboplatin and measured after 24 hrs by caspase-glo 3/7 assay; type: functional, cell-based; conditions: dose 0.0625-1 µM
SK-BR-3 [19] = test: Synergistic antiproliferative activity against lapatinib pretreated human SK-BR-3 cells assessed as combination index at ED50 measured after 72 hrs by celltiter-glo assay; type: functional
NCI-H460 [20] = test: Synergistic antiproliferative activity against human NCI-H460 cells assessed as combination index at ED75 measured after 72 hrs in presence of erlotinib by celltiter-glo assay; type: functional

Cl.NC1(c2ccc(-c3nc4ccn5c(=O)[nH]nc5c4cc3-c3ccccc3)cc2)CCC1
Activity [1]: 7% | inhibition (Mus musculus): Active | CI75 (SK-OV-3 [2]): 0.18 | CI90 (NCI-N87 [3]): 0.18 | CI90 (NCI-H460 [4]): 0.37 | CI50 (MDA-MB-468): 0.18 | Ratio IC50 (NCI-H23): 2.4 | inhibition [5]: Active | CI50 (ZR-75-1 [6]): 0.1 | CI50 (NCI-N87 [7]): 0.45 | CI50 (A2780 [8]): 0.57 | CI75 (HCC1954): 0.18 | CI90 (ZR-75-1 [9]): 0.4 | CI50 (A-431): 0.42 | CI75 (SK-BR-3 [10]): 0.7 | inhibition [11]: Active | TGI (SK-OV-3 [12]): Active | Activity [13]: Toxic | CI90 (SK-BR-3 [14]): 0.18 | fold change (FC) (NCI-H661): 1.3 | CI90 (NCI-N87 [15]): 0.18 | CI90 (A2780 [16]): 0.39 | Activity [17]: Non-Toxic | Activity (A2780 [18]): inactive | CI50 (SK-BR-3 [19]): 0.18 | CI75 (NCI-H460 [20]): 0.23
